Results collected from several papers.
Compare with care: the assays were run in different laboratories.
Target: Serine/threonine-protein kinase PAK 6 (PAK6, Homo sapiens, UniProt Q9NQU5)

| Compound | observed | action | technique | tested at | measurement | result |
| --- | --- | --- | --- | --- | --- | --- |
| CC(C)(O)[C@H]1CC[C@H](Nc2ccc3ncc(-c4cccc(C(F)(F)F)c4)n3n2)CC1 | enzyme activity | inhibitor | – | 1 µM | remaining activity | 101% |
| CCS(=O)(=O)c1cc2cc(C[C@@](O)(CC(C)(C)c3ccc(F)cc3C(N)=O)C(F)(F)F)[nH]c2cn1 | cell-free assay | – | competition with immobilised ligand | 1 µM | remaining binding | 77% |
| O=C1NC(=O)c2cc(Nc3ccc(F)cc3)c(Nc3ccc(F)cc3)cc21 | cell-free assay | – | – | 0.5 µM | remaining signal | 106% |
| CC(C)(C)c1nc(-c2cccc(NS(=O)(=O)c3c(F)cccc3F)c2F)c(-c2ccnc(N)n2)s1 | enzyme activity | inhibitor | radiometric | 1 µM | remaining activity | 79% |
| CN(C)c1nccc(-c2cnn3ncccc23)n1 | binding | – | – | 1 µM | remaining binding | 100% |
| COc1cc2ncnc(Nc3ccc(Oc4ccccc4)cc3C)c2cc1OC | enzyme activity | inhibitor | – | 1 µM | inhibition | 3% |
| Cn1c(=O)n(-c2ccc(C(C)(C)C#N)cc2)c2c3cc(-c4cnc5ccccc5c4)ccc3ncc21 | enzyme activity | inhibitor | – | 10 µM | remaining activity | 105% |
| Cc1cc(NC(=O)c2cccc3cc(-c4cccc5[nH]nc(N)c45)ccc23)ccc1F | enzyme activity | inhibitor | – | 0.1 µM | activity vs control | 104% |
| CC(C)(C)C(=O)c1sc(NC2CCCCC2)nc1N | enzyme activity | inhibitor | – | 10 µM | remaining activity | 98% |
| O=C(NCCCC1CCCCC1)c1ccc(CNC(=O)c2cnn(-c3ccccc3)c2C(F)(F)F)cc1 | cell-free assay | – | competition with immobilised ligand | 0.1 µM | remaining binding | 100% |
| O=C1Nc2ccc(Cl)cc2C1=Cc1cc(Cl)c(O)c(Cl)c1 | cell-free assay | – | – | 0.5 µM | remaining signal | 97% |
| CNC(=O)c1cc(Oc2ccc(NC(=O)Nc3ccc(Cl)c(C(F)(F)F)c3)cc2)ccn1 | enzyme activity | inhibitor | – | 10 µM | inhibition | -29% |
| O=C(NCc1ncc(C(F)(F)F)cc1Cl)c1ccc2c(c1)C1(CCS(=O)(=O)CC1)[C@H](C1CC1)N2S(=O)(=O)c1ccc(F)cc1 | cell-free assay | – | competition with immobilised ligand | 1 µM | remaining binding | 100% |
| FC(F)(F)Oc1cccc(-c2cnc3ccc(-c4ccncc4)nn23)c1 | enzyme activity | inhibitor | radiometric | 1 µM | activity vs control | 97% |
| Cn1nc(C(=O)NCc2ccc(C(=O)O)cc2)cc1-c1ccc2[nH]ccc2c1 | cell-free assay | – | competition with immobilised ligand | 0.1 µM | remaining binding | 96% |
| O=C(Nc1cnn(-c2csc(C(=O)NC3COC3)c2)c1)Nc1c(F)cccc1Cl | enzyme activity | inhibitor | – | 5 µM | remaining activity | 92.9% |
| CC(=O)N1CCC(c2ccc(C(=O)NC3=NCCN3)cc2C(F)(F)F)CC1 | cell-free assay | – | competition with immobilised ligand | 1 µM | remaining binding | 100% |
| COc1cc(Nc2cnc(C#N)c(O[C@H](C)CN(C)C)n2)ncc1-c1cnn(C)c1 | enzyme activity | inhibitor | radiometric | 10 µM | remaining activity | 43% |
| Cn1cc(Cl)c2c(Oc3c(F)cc(Nc4cc(Cl)nc(N)n4)cc3F)ccnc21 | cell-free assay | – | competition with immobilised ligand | 0.1 µM | remaining binding | 100% |
| CCN(CC)CCNC(=O)c1c(C)[nH]c(/C=C2\C(=O)Nc3ccc(F)cc32)c1C | enzyme activity | inhibitor | – | 10 µM | inhibition | 29% |
